Active and inactive are the calls of the source. The rule behind the calls is not given here.
Experiments:
[1] = system: Severe acute respiratory syndrome coronavirus 2; assay: Inhibition of recombinant SARS-CoV-2 main protease using Dabcyl-KTSAVLQSGFRKME-Edans as substrate assessed as reduction in proteolytic activity at 20 uM preincubated for 10 mins followed by substrate addition and measured after 10 mins by FRET-based enzymatic cleavage assay relative to control; details: time 20.0 min
In short: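 Recombinant SARS-CoV-2 Mpro at 50 nM final, with 25 µM final substrate and 20 µM final compound, in 20 mM Tris pH 7.5, 0.1 mM EDTA, 1 mM DTT, 200 mM NaCl. Substrate cleavage was followed at 25 °C as rising Edans fluorescence (ex 335/em 493 nm) after release of the Dabcyl quencher.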

[2] = Inhibition of recombinant SARS-CoV-2 main protease using Dabcyl-KTSAVLQSGFRKME-Edans as substrate assessed as reduction in proteolytic activity preincubated for 10 mins followed by substrate addition and measured after 10 mins by FRET-based enzymatic cleavage assay; design: species or system Severe acute respiratory syndrome coronavirus 2
[3] = system: Human coronavirus OC43; assay: Antiviral activity against HCoV-OC43 infected in human HCT-8 cells preincubated with cell for 1 hrs followed by viral infection and measured after 72 hrs by focus forming reduction assay; format: functional, organism-based; details: Betacoronavirus 1, HCT-8
[4] = Thiol reactivity of compound in phosphate buffer with N-acetyl cysteine at pH 7.4 assessed as micheal adduct formation by measuring conversion rate measured after 24 hrs by HPLC-MS analysis; format: physicochemical; details: pH 7.4, 24 h
[5] = molecular target: Procathepsin L (Homo sapiens) (UniProt P07711); assay: Inhibition of human cathepsin L using Z-phe-Arg-AMC as substrate at 20 uM by FRET-based enzymatic cleavage assay relative to control
Chain of Procathepsin L (Homo sapiens) (P07711 114-333 limits assumed): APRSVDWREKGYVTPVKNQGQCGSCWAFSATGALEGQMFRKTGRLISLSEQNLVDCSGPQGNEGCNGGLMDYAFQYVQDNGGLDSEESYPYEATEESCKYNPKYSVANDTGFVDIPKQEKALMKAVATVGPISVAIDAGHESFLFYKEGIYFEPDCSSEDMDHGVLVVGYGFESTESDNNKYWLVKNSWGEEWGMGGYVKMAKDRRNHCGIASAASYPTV

[6] = system: CAPAN-1; assay: Cytotoxicity against human CAPAN-1 cells assessed as inhibition of cell growth incubated for 5 days by MTS assay; details: CAPAN-1, 120 h
[7] = system: BXPC-3; assay: Cytotoxicity against human BXPC-3 cells assessed as inhibition of cell growth incubated for 5 days by MTS assay; details: BXPC-3, 120 h
[8] = molecular target: Cathepsin B (Homo sapiens) (UniProt P07858); assay: Inhibition of human cathepsin B using Z-phe-Arg-AMC as substrate at 20 uM by FRET-based enzymatic cleavage assay relative to control
[9] = Thiol reactivity of compound in phosphate buffer with N-acetyl cysteine at pH 7.4 assessed as micheal adduct formation by measuring conversion rate measured after 1 hrs by HPLC-MS analysis; format: physicochemical; details: pH 7.4, 1 h
In short: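 Compound with 1.1 equiv N-acetylcysteine in PBS pH 7.4 containing 10% ACN, stirred 1 h at 37 °C. The mixture was concentrated under reduced pressure, and consumption of starting material and adduct formation were followed by HPLC-MS.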

[10] = Thiol reactivity of compound in phosphate buffer with N-acetyl cysteine at pH 7.4 assessed as micheal adduct formation measured after 24 hrs by 19F-NMR spectroscopic analysis; format: physicochemical; details: pH 7.4, 24 h

CCOC(=O)/C=C/c1ccc(NC(=O)[C@H](Cc2ccccc2)NC(=O)OCc2c[nH]c3ccccc23)cc1
inhibition [1]: 60% | IC50 [2]: 12.4 µM | EC50 [3]: 9.14 µM

CCOC(=O)/C=C/c1ccc(NC(=O)[C@H](Cc2ccccc2)NC(=O)OCc2ccccc2)cc1
inhibition [1]: 40% | Activity [4]: 70%

CCOC(=O)/C(F)=C/c1ccc(NC(=O)[C@H](Cc2ccccc2)NC(=O)c2cc3ccccc3[nH]2)cc1
inhibition [5]: inactive | IC50 [6]: 28.3 µM | IC50 [7]: 14.1 µM

CCOC(=O)/C(F)=C/c1ccc(NC(=O)[C@H](Cc2ccccc2)NC(=O)OCc2ccccc2)cc1
inhibition [5]: inactive | IC50 [6]: 40.6 µM | IC50 [7]: 25.9 µM

CCOC(=O)/C(F)=C/c1ccc(NC(=O)[C@H](Cc2ccccc2)NC(=O)OCc2c[nH]c3ccccc23)cc1
inhibition [5]: 29% | inhibition [8]: 20% | IC50 [6]: 20.8 µM | IC50 [7]: 5.79 µM | Activity [9]: ~ 80%

CCOC(=O)/C(F)=C/c1ccc(N)cc1
Activity [10]: Active
